# Source: ChEMBL document CHEMBL4602710 (ACS Med Chem Lett, 2020)
# Activity calls are given as the source filed them. The rule behind the calls is not given here.
# Columns and labels:
# [1] = Solubility of compound at pH 7.4; type: physicochemical; conditions: buffer
# [2] = target: T1, Tyrosine-protein kinase SYK (Homo sapiens, UniProt P43405); assay: Inhibition of SYK in human Ramos cells assessed as reduction in antihuman IgM F(ab)2-induced phosphorylation of BLNK at Y96 residue preincubated for 1 hr followed by antihuman IgM F(ab)2 stimulation for 5 mins by MSD high bind plate assay; type: cell-based
# [3] = Clearance in human liver microsomes; type: ADME, Microsome
# [4] = Oral bioavailability in rat at 5 mg/kg; type: ADME, organism-based; conditions: in vivo
# [5] = target: T1, Tyrosine-protein kinase SYK; assay: Inhibition of SYK in human whole blood assessed as reduction in anti-FCepsilonR1 mAb-induced basophil activation by measuring decrease in CD63 surface expression incubated for 60 mins followed by anti-FCepsilonR1 mAb stimulation for 20 mins by flow cytometry analysis; type: tissue-based
# [6] = Solubility of compound at pH 2; type: physicochemical; conditions: buffer
# [7] = target: T1, Tyrosine-protein kinase SYK; assay: Inhibition of SYK (unknown origin) using XL665-labeled peptide as substrate in presence of ATP measured after 30 mins by TR-FRET assay
# [8] = Efflux ratio of apparent permeability of compound in human Caco2 cells; type: ADME, cell-based; conditions: Caco-2
# [9] = Apparent permeability of compound in human Caco2 cells; type: ADME, cell-based; conditions: Caco-2
# [10] = Distribution coefficient, logD of compound; type: physicochemical; conditions: octanol/water
# [11] = Clearance in rat at 1 mg/kg, iv or 5 mg/kg, po; type: ADME, organism-based; conditions: in vivo
# [12] = AUC in human at 45 mg, po administered as single dose; type: ADME, organism-based; conditions: in vivo
# Summary of the method: (§1)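 Healthy human volunteers given a single oral 45 mg dose, either without pretreatment or after pretreatment with 20 mg omeprazole; plasma AUC compared.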
# [13] = Fraction unbound in human plasma; type: ADME, cell-free
# [14] = Half life at steady state in human at 2 to 50 mg administered once daily; type: ADME; conditions: in vivo, read-out: t1/2ss
# Mus musculus [15] = assay: Protective activity in NZBWF1/J mouse SLE model assessed as reduction in proteinuria at 0.25%, po administered daily for 12 weeks measured weekly from week 28-40; type: functional, organism-based
# Summary of the method: (§2)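 Spontaneous lupus model in NZB/W F1 mice, treated for 12 weeks. Proteinuria score followed from weeks 28–40; survival assessed at week 40.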
# [16] = target: Tyrosine-protein kinase JAK2 (Homo sapiens, UniProt O60674); assay: Inhibition of wild-type human partial length JAK2 JH1 catalytic domain (A829 to G1132 residues) expressed in mammalian expression system by Kinomescan method
# Tyrosine-protein kinase JAK2, sequence (O60674 whole entry, the tested form may be a part): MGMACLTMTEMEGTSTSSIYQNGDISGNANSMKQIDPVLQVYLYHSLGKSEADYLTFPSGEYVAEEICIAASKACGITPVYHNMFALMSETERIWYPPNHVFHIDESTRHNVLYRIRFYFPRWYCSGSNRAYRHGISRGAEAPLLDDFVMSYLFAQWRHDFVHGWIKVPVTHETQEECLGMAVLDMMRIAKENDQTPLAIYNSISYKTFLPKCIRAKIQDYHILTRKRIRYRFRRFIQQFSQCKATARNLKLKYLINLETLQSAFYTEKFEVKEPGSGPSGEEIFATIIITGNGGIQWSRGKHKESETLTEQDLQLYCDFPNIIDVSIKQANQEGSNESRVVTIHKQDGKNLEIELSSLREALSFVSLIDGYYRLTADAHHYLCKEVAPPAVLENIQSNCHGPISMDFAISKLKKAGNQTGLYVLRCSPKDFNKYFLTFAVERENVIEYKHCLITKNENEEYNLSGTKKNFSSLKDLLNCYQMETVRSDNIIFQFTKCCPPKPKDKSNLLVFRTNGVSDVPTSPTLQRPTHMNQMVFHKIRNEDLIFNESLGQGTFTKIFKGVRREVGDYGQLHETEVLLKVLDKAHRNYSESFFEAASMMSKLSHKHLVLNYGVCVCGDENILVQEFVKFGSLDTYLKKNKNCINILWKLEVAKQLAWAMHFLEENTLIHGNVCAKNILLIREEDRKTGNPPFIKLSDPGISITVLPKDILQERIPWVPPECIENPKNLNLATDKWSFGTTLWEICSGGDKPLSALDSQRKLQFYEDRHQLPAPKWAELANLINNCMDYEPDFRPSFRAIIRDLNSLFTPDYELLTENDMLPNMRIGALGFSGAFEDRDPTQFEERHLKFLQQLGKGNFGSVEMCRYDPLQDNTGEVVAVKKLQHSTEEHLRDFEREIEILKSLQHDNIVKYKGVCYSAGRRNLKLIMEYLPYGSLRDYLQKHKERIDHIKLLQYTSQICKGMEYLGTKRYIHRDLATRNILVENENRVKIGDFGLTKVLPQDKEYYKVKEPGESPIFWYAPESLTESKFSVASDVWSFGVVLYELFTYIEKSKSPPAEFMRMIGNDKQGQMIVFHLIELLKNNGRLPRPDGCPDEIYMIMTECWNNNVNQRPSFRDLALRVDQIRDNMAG
# [17] = Apparent clearance in rat hepatocytes; type: ADME, cell-based, Hepatocyte
# [18] = Apparent clearance in human hepatocytes; type: ADME, cell-based, Hepatocyte
# [19] = Volume of distribution at steady state in monkey at 1 mg/kg, iv or 5 mg/kg, po; type: ADME, organism-based, Macaca mulatta; conditions: rhesus monkey, in vivo, read-out: Vdss
# [20] = Toxicity in human assessed as clinical abnormalities at 2 to 50 mg administered as single dose; conditions: in vivo
# Summary of the method: (§3)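 Healthy human volunteers received single doses of 2–50 mg or multiple doses of 15–50 mg; adverse events and laboratory abnormalities recorded.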
# [21] = Oral bioavailability in dog at 5 mg/kg; type: ADME, organism-based, Canis lupus familiaris; conditions: in vivo
# [22] = Clearance in monkey at 1 mg/kg, iv or 5 mg/kg, po; type: ADME, organism-based, Macaca mulatta; conditions: rhesus monkey, in vivo
# [23] = Fraction unbound in dog plasma; type: ADME, cell-free, Canis lupus familiaris
# [24] = Clearance in dog at 1 mg/kg, iv or 5 mg/kg, po; type: ADME, organism-based, Canis lupus familiaris; conditions: in vivo
# [25] = Toxicity in human assessed as adverse events at 15 to 50 mg administered as multiple doses; conditions: in vivo; summary of the method: as §3
# [26] = AUC in dog pretreated with famotidine; type: ADME, Canis lupus familiaris; conditions: in vivo
# [27] = Half life in dog at 1 mg/kg, iv or 5 mg/kg, po; type: ADME, organism-based, Canis lupus familiaris; conditions: in vivo
# Hepatocyte [28] = assay: Apparent clearance in monkey hepatocytes; type: ADME, cell-based, Macaca mulatta; conditions: rhesus monkey
# [29] = Toxicity in human assessed as clinical abnormalities at 15 to 50 mg administered as multiple doses; conditions: in vivo; summary of the method: as §3
# [30] = Half life in rat at 1 mg/kg, iv or 5 mg/kg, po; type: ADME, organism-based; conditions: in vivo
# [31] = Toxicity in human assessed as adverse events at 2 to 50 mg administered as single dose; conditions: in vivo; summary of the method: as §3
# [32] = Fraction unbound in rat plasma; type: ADME, cell-free
# [33] = Oral bioavailability in monkey at 5 mg/kg; type: ADME, organism-based, Macaca mulatta; conditions: rhesus monkey, in vivo
# [34] = Fraction unbound in monkey plasma; type: ADME, cell-free, Macaca mulatta; conditions: rhesus monkey
# [35] = Volume of distribution at steady state in dog at 1 mg/kg, iv or 5 mg/kg, po; type: ADME, organism-based, Canis lupus familiaris; conditions: in vivo, read-out: Vdss
# [36] = AUC in human at 45 mg, po administered as single dose pretreated with omeprazole; type: ADME, organism-based; conditions: in vivo; summary of the method: as §1
# Hepatocyte [37] = assay: Apparent clearance in dog hepatocytes; type: ADME, cell-based, Canis lupus familiaris
# [38] = AUC in dog pretreated with pentagastrin; type: ADME, Canis lupus familiaris; conditions: in vivo
# [39] = Volume of distribution at steady state in rat at 1 mg/kg, iv or 5 mg/kg, po; type: ADME, organism-based; conditions: in vivo, read-out: Vdss
# Mus musculus [40] = assay: Protective activity in NZBWF1/J mouse SLE model assessed as increase in animal survival rate at 0.25%, po administered daily for 12 weeks measured at week 40; type: functional, organism-based; summary of the method: as §2
# [41] = Half life in monkey at 1 mg/kg, iv or 5 mg/kg, po; type: ADME, organism-based, Macaca mulatta; conditions: rhesus monkey, in vivo
smiles,measurement,setting,value
c1cn2cc(-c3cnc4c(c3)NCCO4)nc(Nc3ccc(N4CCN(C5COC5)CC4)cc3)c2n1,solubility,[1],> 100 µM
same,EC50,[2],46.8 nM
same,CLhep predicted,[3],4.17 mL/min/kg
same,bioavailability,[4],38%
same,EC50,[5],89 nM
same,solubility,[6],> 100 µM
same,IC50,[7],8.4 nM
CN(C)C[C@@H]1CN(c2ccc(Nc3nc(-c4ccc5cn[nH]c5c4)cn4ccnc34)cc2)CCO1,solubility,[1],78 µM
same,EC50,[2],109 nM
same,efflux ratio,[8],29
same,CLhep predicted,[3],3.83 mL/min/kg
same,bioavailability,[4],2%
same,Papp,[9],0.5 ×10⁻⁶ cm/s
same,logD,[10],1.9 to 2.7
same,EC50,[5],231 nM
same,solubility,[6],90 µM
same,IC50,[7],0.9 nM
c1cn2cc(-c3ccc4nc[nH]c4c3)nc(Nc3ccc(N4CCN(C5COC5)CC4)cc3)c2n1,solubility,[1],49 µM
same,EC50,[2],47 nM
same,efflux ratio,[8],38
same,CLhep predicted,[3],< 1.83 mL/min/kg
same,Papp,[9],0.4 ×10⁻⁶ cm/s
same,EC50,[5],90 nM
same,solubility,[6],> 100 µM
same,IC50,[7],17.3 nM
Nc1cncc(-c2cn3ccnc3c(Nc3ccc(N4CCN(C5COC5)CC4)cc3)n2)n1 [LANRAPLENIB],solubility,[1],99 µM
same,clearance,[11],29.5 mL/min/kg
same,CLhep predicted,[3],< 1.83 mL/min/kg
same,AUC,[12],6.19 µM·h
same,fraction unbound,[13],0.204
same,bioavailability,[4],60%
same,half-life,[14],1280 to 1480 min
same,Activity,Mus musculus [15],Active
same,IC50,[16],120 nM
same,CLH(app),[17],1.4 L/h/kg
same,CLH(app),[18],0.05 L/h/kg
same,Vd,[19],1.3 L/kg
same,Activity,[20],Non-Toxic
same,logD,[10],1.3
same,bioavailability,[21],100%
same,clearance,[22],9.67 mL/min/kg
same,fraction unbound,[23],0.385
same,clearance,[24],5.5 mL/min/kg
same,Activity,[25],Non-Toxic
same,AUC,[26],10.2 µM·h
same,half-life,[27],318 min
same,CLH(app),Hepatocyte [28],0.28 L/h/kg
same,Activity,[29],Non-Toxic
same,half-life,[30],222 min
same,Activity,[31],Non-Toxic
same,fraction unbound,[32],0.118
same,bioavailability,[33],100%
same,fraction unbound,[34],0.322
same,Vd,[35],1.6 L/kg
same,solubility,[6],> 100 µM
same,AUC,[36],6.46 µM·h
same,CLH(app),Hepatocyte [37],0.28 L/h/kg
same,AUC,[38],8.8 µM·h
same,Vd,[39],2.5 L/kg
same,Activity,Mus musculus [40],Active
same,half-life,[41],138 min
c1cn2cc(-c3cnc4c(n3)NCCO4)nc(Nc3ccc(N4CCN(C5COC5)CC4)cc3)c2n1,solubility,[1],99 µM
same,EC50,[2],86 nM
same,efflux ratio,[8],3
same,CLhep predicted,[3],< 1.83 mL/min/kg
same,bioavailability,[4],21%
same,Papp,[9],11 ×10⁻⁶ cm/s
same,EC50,[5],79 nM
same,solubility,[6],> 100 µM
same,IC50,[7],7.8 nM
c1cn2cc(-c3cnc4nc[nH]c4c3)nc(Nc3ccc(N4CCN(C5COC5)CC4)cc3)c2n1,solubility,[1],< 1 µM
same,EC50,[2],286 nM
same,efflux ratio,[8],5.8
same,CLhep predicted,[3],3 mL/min/kg
same,Papp,[9],2.7 ×10⁻⁶ cm/s
same,EC50,[5],309 nM
same,solubility,[6],> 100 µM
same,IC50,[7],13.4 nM
c1cn2cc(-c3ccc4cn[nH]c4c3)nc(Nc3ccc(N4CCN(C5COC5)CC4)cc3)c2n1,solubility,[1],< 1 µM
same,EC50,[2],53 nM
same,efflux ratio,[8],2.9
same,CLhep predicted,[3],3 mL/min/kg
same,bioavailability,[4],42%
same,Papp,[9],5.5 ×10⁻⁶ cm/s
same,logD,[10],1.9 to 2.7
same,EC50,[5],385 nM
same,solubility,[6],> 100 µM
same,IC50,[7],9.2 nM
OC1CCN(c2ccc(Nc3nc(-c4ccc5cn[nH]c5c4)cn4ccnc34)cc2)CC1,solubility,[1],3 µM
same,EC50,[2],33 nM
same,CLhep predicted,[3],4.67 mL/min/kg
same,logD,[10],1.9 to 2.7
same,EC50,[5],591 nM
same,solubility,[6],84 µM
same,IC50,[7],1.2 nM
